For assay [1], the target named is T1, Muscarinic acetylcholine receptor M2 (Homo sapiens, UniProt P08172).
T1 sequence (P08172 whole entry): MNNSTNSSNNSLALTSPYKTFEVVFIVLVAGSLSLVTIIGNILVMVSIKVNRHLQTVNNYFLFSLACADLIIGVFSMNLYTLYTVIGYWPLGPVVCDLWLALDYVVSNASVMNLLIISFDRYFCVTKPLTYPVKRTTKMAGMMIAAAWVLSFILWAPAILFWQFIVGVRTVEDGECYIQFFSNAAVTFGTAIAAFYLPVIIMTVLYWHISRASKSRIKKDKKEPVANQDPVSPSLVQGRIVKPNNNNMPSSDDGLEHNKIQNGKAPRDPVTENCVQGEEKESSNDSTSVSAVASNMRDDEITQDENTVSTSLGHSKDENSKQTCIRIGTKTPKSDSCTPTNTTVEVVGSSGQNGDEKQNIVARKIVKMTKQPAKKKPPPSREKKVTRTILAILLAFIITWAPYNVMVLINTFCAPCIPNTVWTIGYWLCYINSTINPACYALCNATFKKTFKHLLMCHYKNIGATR
The assay can be described thus: Binding affinity to human muscarinic M2 receptor expressed in […] cells at 22 +/- 1 degree C preincubated for 110 mins followed by atropine addition by flow cytometric saturation binding study. The assay is classed as cell-based. A general note: In flow cytometry, cells or beads pass a laser one at a time.

In assay [2] the target is T2, Muscarinic acetylcholine receptor M4 (Homo sapiens, UniProt P08173).
T2 sequence (P08173 whole entry): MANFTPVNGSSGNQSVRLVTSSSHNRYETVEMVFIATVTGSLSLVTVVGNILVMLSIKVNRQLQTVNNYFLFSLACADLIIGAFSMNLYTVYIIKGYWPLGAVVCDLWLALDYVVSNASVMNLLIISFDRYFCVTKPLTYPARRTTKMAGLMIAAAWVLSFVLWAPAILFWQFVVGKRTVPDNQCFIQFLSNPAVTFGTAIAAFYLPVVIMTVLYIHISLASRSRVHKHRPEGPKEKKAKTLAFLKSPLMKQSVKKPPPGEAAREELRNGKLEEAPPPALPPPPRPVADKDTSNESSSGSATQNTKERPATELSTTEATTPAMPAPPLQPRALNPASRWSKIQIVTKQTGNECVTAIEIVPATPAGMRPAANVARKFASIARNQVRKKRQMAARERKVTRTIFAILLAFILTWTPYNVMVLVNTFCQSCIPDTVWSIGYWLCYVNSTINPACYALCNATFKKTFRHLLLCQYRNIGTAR
The experiment in a line: Binding affinity to human muscarinic M4 receptor expressed in […] cells incubated in dark at 22 degree C for 2 hrs by FACSCalibur flow cytometric saturation binding study. The assay is classed as cell-based.

Assay [3] has as its target T3, Muscarinic acetylcholine receptor M2 (Homo sapiens) (UniProt P08172).
T3 sequence (whole entry): T1 sequence (P08172 whole entry)
The experiment in a line: Binding affinity to human muscarinic M2 receptor expressed in CHO-K9 cells assessed as dissociation rate constant at 22 +/- 1 degree C preincubated for 180 mins followed by atropine addition by flow cytometric saturation binding study. In kind it is cell-based. The essentials: (§1)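 Dissociation followed by flow cytometry at 22 °C over 9 h. koff from three-parameter incomplete monophasic decline fit; three or four experiments in duplicate.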

Assay [4] concerns the target T4, Muscarinic acetylcholine receptor M1 (Homo sapiens, UniProt P11229).
T4 sequence (P11229 whole entry): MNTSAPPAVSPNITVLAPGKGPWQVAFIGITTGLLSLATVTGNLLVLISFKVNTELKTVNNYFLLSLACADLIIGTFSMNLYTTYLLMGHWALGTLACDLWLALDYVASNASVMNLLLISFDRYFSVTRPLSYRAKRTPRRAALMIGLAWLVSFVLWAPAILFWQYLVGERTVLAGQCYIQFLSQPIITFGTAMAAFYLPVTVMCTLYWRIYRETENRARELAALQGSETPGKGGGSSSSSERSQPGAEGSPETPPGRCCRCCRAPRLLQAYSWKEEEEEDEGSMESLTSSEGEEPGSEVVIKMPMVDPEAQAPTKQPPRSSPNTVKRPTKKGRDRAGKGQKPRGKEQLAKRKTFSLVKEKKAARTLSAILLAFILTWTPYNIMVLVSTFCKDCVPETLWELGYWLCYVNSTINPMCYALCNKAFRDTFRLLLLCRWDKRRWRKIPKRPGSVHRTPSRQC
The assay can be described thus: Binding affinity to human muscarinic M1 receptor expressed in CHO-K9 cells incubated in dark at 22 degree C for 2 hrs by FACSCalibur flow cytometric saturation binding study. In kind it is cell-based.

Assay [5] deals with T1, Muscarinic acetylcholine receptor M2. The assay can be described thus: Binding affinity to human muscarinic M2 receptor expressed in […] cells at 22 +/- 1 degree C preincubated for 180 mins followed by atropine addition by flow cytometric kinetic binding study.
For assay [6] the target is unchanged. The experiment in a line: Binding affinity to human muscarinic M2 receptor expressed in […] cells at 22 +/- 1 degree C preincubated for 120 mins followed by atropine addition by flow cytometric saturation binding study. In kind it is cell-based.
For assay [7], the target named is T3, Muscarinic acetylcholine receptor M2 (Homo sapiens). The experiment in a line: Binding affinity to human muscarinic M2 receptor expressed in CHO-K9 cells assessed as dissociation rate constant at 22 +/- 1 degree C preincubated for 120 mins followed by atropine addition by flow cytometric saturation binding study. In kind it is cell-based. The essentials: as §1

The structures appear in SMILES notation. pKd: −log10 of the molar value.

Consider `CC1(C)C(/C=C/C=C/C=C2/N(CCCCCC(=O)NCc3cc(C(=O)NCCNC(=O)CCc4cn(CCCCC5CCN(CC(=O)N6c7ccccc7NC(=O)c7ccccc76)CC5)cn4)cc(C(=O)NCCNC(=O)CCc4cn(CCCCC5CCN(CC(=O)N6c7ccccc7NC(=O)c7ccccc76)CC5)cn4)c3)c3ccc(S(=O)(=O)O)cc3C2(C)C)=[N+](CCCCS(=O)(=O)[O-])c2ccccc21.O=C(O)C(F)(F)F.O=C(O)C(F)(F)F.O=C(O)C(F)(F)F`, for which, in assay [1], the pKd was 8.85.

For the compound `CC1(C)C(/C=C/C=C/C=C2/N(CCCCCC(=O)NCCN3CCN(CCCCC4CCN(CC(=O)N5c6ccccc6NC(=O)c6ccccc65)CC4)CC3)c3ccc(S(=O)(=O)O)cc3C2(C)C)=[N+](CCCCS(=O)(=O)[O-])c2ccccc21.O=C(O)C(F)(F)F.O=C(O)C(F)(F)F`, the figures for the negative-log Kd (pKd) in assay [2], in assay [4] and in assay [5] were 8.02, 8.19 and 9.32, respectively. Also, the K in assay [3] amounted to 0.0045 min⁻¹.

In assay [6], `CC1(C)C(/C=C/C=C/C=C2/N(CCCCCC(=O)NCCNC(=O)CCc3cn(CCCCC4CCN(CC(=O)N5c6ccccc6NC(=O)c6ccccc65)CC4)cn3)c3ccc(S(=O)(=O)O)cc3C2(C)C)=[N+](CCCCS(=O)(=O)[O-])c2ccccc21.O=C(O)C(F)(F)F` had a pKd of 8.72. Further, in assay [7], the K was determined as 0.0069 min⁻¹.

Broadly, the pKd is the negative decadic logarithm of the Kd, by convention in mol/L. Low values mean a high Kd, high ones a low Kd.

These data come from ChEMBL document CHEMBL4602702, “Red-Emitting Dibenzodiazepinone Derivatives as Fluorescent Dualsteric Probes for the Muscarinic Acetylcholine M2 Receptor” (J Med Chem, 2020).
